The record followed here is ChEMBL document CHEMBL4613270, “Structure-Activity Relationship Study Enables the Discovery of a Novel Berberine Analogue as the RXRα Activator to Inhibit Colon Cancer” (J Med Chem, 2020).

The source made the active and inactive calls. The calls are words filed in the database; no cut-off is given here.

The target of series [1] is T1, Retinoic acid receptor RXR-alpha (Homo sapiens) (UniProt P19793).
T1 sequence (whole entry): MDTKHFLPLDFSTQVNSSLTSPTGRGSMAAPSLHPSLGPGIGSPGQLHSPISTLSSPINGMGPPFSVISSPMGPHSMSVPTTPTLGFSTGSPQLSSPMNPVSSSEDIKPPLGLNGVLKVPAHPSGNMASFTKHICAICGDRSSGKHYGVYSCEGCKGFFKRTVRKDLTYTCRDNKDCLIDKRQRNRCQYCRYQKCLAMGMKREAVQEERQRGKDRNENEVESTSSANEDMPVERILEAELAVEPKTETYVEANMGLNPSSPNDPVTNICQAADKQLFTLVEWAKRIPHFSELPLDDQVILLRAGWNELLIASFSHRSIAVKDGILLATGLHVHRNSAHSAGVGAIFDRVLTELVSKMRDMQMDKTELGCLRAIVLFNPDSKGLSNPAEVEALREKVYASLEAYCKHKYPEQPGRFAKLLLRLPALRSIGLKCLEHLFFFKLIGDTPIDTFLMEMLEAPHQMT
Put plainly: In-vivo activation of RXRalpha in BALB/c mouse xenografted with human KM12C cells assessed as reduction in Cdc2 mRNA expression at 100 mg/kg, ig dosed daily for 15 days by real-time PCR analysis. In kind it is functional, organism-based. The essentials: (§1)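 KM12C cells (1×10^6 per mouse in 100 μL HBSS) injected subcutaneously into both flanks of nude mice; after seven days, randomized to three groups, dosed intragastrically once daily for 15 days with vehicle (CMC-Na) or 100 mg/kg compound; mice euthanized and tumors removed for analysis.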

In series [2] the target is T1, Retinoic acid receptor RXR-alpha (Homo sapiens). Put plainly: Activation of RXRalpha LBD (unknown origin) expressed in human KM12C cells at 50 uM incubated for 15 hrs by luciferase reporter gene assay. In kind it is cell-based. In a few lines:
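KM12C co-transfected with pG5luc and pBIND-RXRα-LBD (Gal4-fusion one-hybrid); 20 h post-transfection treated 15 h with 50 μM compound; dual-luciferase read-out (firefly/Renilla) after passive lysis at 4 °C, 1 h; basal activity normalized to 1.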
For orientation: A reporter such as luciferase makes a cellular process visible.

Series [3] in a line: AUC (0 to t) in Sprague-Dawley rat at 100 mg/kg, ig measured after 0.083 to 36 hrs by LC-MS/MS analysis. Format: ADME, organism-based. On the set-up: time upper 36 hr, time lower 0.083 hr, dose 100 mg/kg, route intragastric. Particulars: in vivo, po. The essentials:
(§2)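 SD rats (200 ± 20 g) randomized to three groups; single intragastric dose of 100 mg/kg or vehicle (0.5% CMC-Na). Tail-vein blood (0.5 mL) drawn at 0.083, 0.25, 0.5, 1, 2, 4, 8, 12, 24 and 36 h. Plasma separated by centrifugation at 2000 rpm for 10 min, frozen at -80 °C, then quantified by LC-MS/MS.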

The next series deals with KM12C. Put plainly: Antitumor activity against human KM12C cells xenografted in BALB/c mouse assessed as inhibition of tumor growth at 100 mg/kg, ig dosed daily for 15 days relative to control. In kind it is functional. Particulars: po, 360 h, read-out: TGI. In a few lines: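 Nude mice received subcutaneous injections of KM12C cells (1×10⁶ in 100 μL HBSS) into both flanks. After seven days, tumour-bearing mice (80–200 mm³) were randomized into three groups. Daily intragastric dosing at 100 mg/kg, or CMC-Na vehicle, for 15 days. Tumours then excised and weighed; inhibition rate calculated versus vehicle.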
On the technique in general: A xenograft is tissue or cells of one species grown in another, often human tumour cells in immunodeficient mice.

A short description of series [4]: Toxicity in BALB/c mouse xenografted with human KM12C cells assessed as effect on biochemical parameter by measuring ALP level at 100 mg/kg, ig dosed daily for 15 days by automatic chemistry analyzer based analysis (reference value: 76.53 +/- 4.31 U/L). In kind it is organism-based. Particulars: in vivo, po, 360 h.
Series [5] concerns the target T1, Retinoic acid receptor RXR-alpha (Homo sapiens). Put plainly: In-vivo activation of RXRalpha in BALB/c mouse xenografted with human KM12C cells assessed as induction of beta-catenin protein degradation at 100 mg/kg, ig dosed daily for 15 days by immunohistochemistry analysis. Format: functional, organism-based. The essentials:
as §1

A short description of series [6]: Toxicity in BALB/c mouse xenografted with human KM12C cells assessed as effect on biochemical parameter by measuring AST level at 100 mg/kg, ig dosed daily for 15 days by automatic chemistry analyzer based analysis (reference value: 157.15 +/- 8.41 U/L). In kind it is organism-based. Particulars: in vivo, po, 360 h.
Series [7] is described as follows: Toxicity in BALB/c mouse xenografted with human KM12C cells assessed as effect on biochemical parameter by measuring total cholesterol level at 100 mg/kg, ig dosed daily for 15 days by automatic chemistry analyzer based analysis (reference value: 2.32 +/- 0.11 mmol/L). Format: organism-based. Particulars: in vivo, po, 360 h.
The target of series [8] is T1, Retinoic acid receptor RXR-alpha (Homo sapiens). Put plainly: Activation of RXRalpha in human KM12C cells assessed as inhibition of Wnt/beta-catenin-dependent transcriptional activity at 25 to 50 uM incubated for 15 hrs by TOP/FOP luciferase assay. Format: cell-based. The essentials:
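TOP/FOP reporter: cells co-transfected by lipofection with pRL-TK plus TOPflash or FOPflash; compound added 20 h after transfection for 15 h; passive lysis at 4 °C, 1 h; firefly and Renilla luciferase measured by dual-luciferase assay.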

Series [9] has the same target. Put plainly: Activation of RXRalpha (unknown origin) expressed in human SW620 cells co-expressing beta-catenin assessed as induction of RXRalpha interaction with beta-catenin at 40 to 80 uM incubated for 15 hrs by mammalian two-hybrid assay. Format: cell-based. Particulars: SW-620. The essentials: (§3)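 Mammalian two-hybrid: cells co-transfected by lipofection with pBIND-β-catenin/S33Y plus pACT-RXRα (RXRα–β-catenin) or pACT-c-Cbl (β-catenin–c-Cbl); 20 h after transfection, compound added for 15 h; cells lysed in passive lysis buffer, 4 °C, 1 h; firefly and Renilla luciferase read by dual-luciferase kit.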

Series [10] shares this target. Put plainly: Activation of RXRalpha in human KM12C cells assessed as reduction in c-Myc mRNA expression at 25 to 50 uM incubated for 15 hrs by real-time PCR analysis. In kind it is cell-based. (In general: Quantitative PCR measures a nucleic acid by following its amplification.)
The target is the same in series [11]. Put plainly: Activation of RXRalpha in human KM12C cells assessed as increase in p21 (WAF1/CIP1) protein expression at 25 to 50 uM incubated for 15 hrs by Western blot analysis. In kind it is cell-based.
Series [12] is described as follows: Half life in Sprague-Dawley rat at 100 mg/kg, ig measured after 0.083 to 36 hrs by LC-MS/MS analysis. In kind it is ADME, organism-based. Particulars: in vivo, po. The essentials:
as §2

Series [13] concerns the target T1, Retinoic acid receptor RXR-alpha (Homo sapiens). Put plainly: Activation of RXRalpha (unknown origin) expressed in human HCT116 cells co-expressing beta-catenin assessed as induction of RXRalpha interaction with beta-catenin at 30 to 60 uM incubated for 15 hrs by mammalian two-hybrid assay. In kind it is cell-based. Particulars: HCT-116. The essentials:
as §3

Series [14] has the same target. Put plainly: Activation of RXRalpha in human SW620 cells assessed as reduction in Cdc2 mRNA expression at 40 to 80 uM incubated for 15 hrs by real-time PCR analysis. Format: cell-based. Particulars: SW-620.
Series [15] has the same target. Put plainly: Activation of RXRalpha in human SW620 cells assessed as reduction in c-Myc protein expression at 40 to 80 uM incubated for 15 hrs by Western blot analysis. Format: cell-based. Particulars: SW-620.
The nature of series [16]: Cmax in Sprague-Dawley rat at 100 mg/kg, ig measured after 0.083 to 36 hrs by LC-MS/MS analysis. Format: ADME, organism-based. Set-up: dose 100 mg/kg, route intragastric. Particulars: in vivo, po. The essentials: as §2
Series [17] deals with T1, Retinoic acid receptor RXR-alpha (Homo sapiens). Put plainly: Activation of RXRalpha in human SW620 cells assessed as induction of beta-catenin protein degradation at 40 to 80 uM incubated for 15 hrs by Western blot analysis. Particulars: SW-620. In kind it is cell-based.
Series [18] has the same target. Put plainly: In-vivo activation of RXRalpha in BALB/c mouse xenografted with human KM12C cells assessed as reduction in c-Myc protein expression at 100 mg/kg, ig dosed daily for 15 days by immunohistochemistry analysis. In kind it is functional, organism-based. In a few lines: as §1

Regarding `COc1ccc2cc3[n+](cc2c1OC)CCc1cc2c(cc1-3)OCO2.[Cl-]` [BERBERINE CHLORIDE], the outcome in series [1], in series [2], in series [5], in [8], in series [9] and in series [10] was Active. Moreover, the result in series [11], in series [13], in [14], in series [15], in series [17] and in series [18] was Active. In series [3], the AUC(0-t) (commonly exposure summed from dosing to a finite time, without extrapolation to infinity) is 99 ng·h/mL. For the same compound, the inhibition in vivo at 100 mg/kg with KM12C turned out to be 33.6%. The Activity in series [4] was 71.28 U/L; in series [6], 177.86 U/L; in [7] it was 2.35 mmol/L. Further, the half-life (usually how long it takes for the measured level to halve) in [12] is 1740 min. Besides, the Cmax (as a rule, the peak of the concentration-time curve) in series [16] was determined as 2.893 ng/mL.
Regarding `COc1ccc2c(c1)CC[n+]1cc3c(OC)cccc3cc1-2.[Cl-]`, the outcome in series [1], in [2], in [5], in [8], in [9] and in [10] was Active. In addition, the outcome in series [11], in series [13], in series [14], in series [15], in series [17] and in series [18] was Active. The compound also yielded an AUC(0-t) in [3] of 2100 ng·h/mL. Further, the inhibition in vivo at 100 mg/kg with KM12C was found to be 69.1%. Further, the results for the Activity in series [4], in [6] and in [7] were 78.35 U/L, 158.36 U/L and 2.49 mmol/L, respectively. Also, in [12], the half-life was 695 min. For the same compound, in [16] (Sprague-Dawley, read-out: Cmax), the Cmax was determined as 486 ng/mL.
